Assay outcomes as filed in PubChem.
TMEM16A inh = TMEM16A chloride channel inhibitors, primary screen, cell-based, HTS. Anoctamin-1 (Mus musculus), Q8BHY3. HEK293 TMEM16A/YFP iodide influx fluorescence, ionomycin. normalized B-score (activity score, 25-100; higher = stronger inhibition) at 10 µM. 310,000 compounds, 1.2% hits. AID 588511, 2011;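 active = ratio plate-corrected score three or more library SD toward inhibition, starting fluorescence score within five deviations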;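 also: score derived from kinetic fluorescence span divided by baseline fluorescence per well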
CSC inhib = cancer stem cell viability inhibitors, primary screen, luminescence; cancer stem cell-like cells viability; inhibition, % at 7.5 µM; 300,000 compounds, 1.1% hits; in the data active = inhibition above about 75%; tested in HMLE shEcad cells
Beta cell apopt = inhibitors of cytokine-induced beta cell apoptosis, primary screen, luminescence; protection from apoptosis, % (no concentration beside the values); INS-1E cytokine-induced death, ATP luminescence, 48 h; percent of positive-control rescue, neutral wells zero; 300,000 compounds, 0.8% hits;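 active = Every replicate reaches about 75%, or at least half do and their mean reaches it too, limit read from the data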;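 also: 0% = cytokine-treated negative control wells and 100% = positive control rescue; higher means more ATP so stronger rescue from cytokine killing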
MC4R antagonist = MC4R antagonists of cAMP signaling, primary screen, cell-based, TR-FRET, antagonist arm of biased-ligand search | Melanocortin receptor 4 (Homo sapiens), P32245 | 360,000 compounds, 0.48% hits | AID 540295, 2011 | MC4R-expressing cells, MTII-stimulated cAMP, LANCE TR-FRET | inhibition, % at 6.5 µM;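 active = inhibition above its plate's cutoff, the mean of tested wells on that plate plus 3 SD, cut at about 29% in these data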;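 also: 0% = Melanotan II alone and 100% = Melanotan II plus saturating MCL0020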
Target sequence (P32245 whole entry, looked up): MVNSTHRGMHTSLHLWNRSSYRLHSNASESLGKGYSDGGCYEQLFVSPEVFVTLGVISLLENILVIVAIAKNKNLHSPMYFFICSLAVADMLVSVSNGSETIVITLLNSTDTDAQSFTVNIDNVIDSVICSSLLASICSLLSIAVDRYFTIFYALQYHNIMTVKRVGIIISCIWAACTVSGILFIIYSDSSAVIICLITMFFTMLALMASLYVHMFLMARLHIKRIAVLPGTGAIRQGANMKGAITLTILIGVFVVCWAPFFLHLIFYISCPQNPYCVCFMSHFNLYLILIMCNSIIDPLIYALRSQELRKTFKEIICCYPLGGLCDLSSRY
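Test system: U2OS cells stably expressing human melanocortin 4 receptor (MC4R); also added: Melanotan II challenge; compound: 6.5 µM single dose; timing: 30-min compound preincubation, 1-h Melanotan II challenge, 1-h detection, room temperature; signal: Eu-cAMP/anti-cAMP TR-FRET, emission 671 nm; repeats: one well per compound, no replicates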
MC4R barr agon = MC4R agonists recruiting beta-arrestin, primary screen, cell-based, luminescence, agonist arm of biased-ligand search; U2OS MC4R beta-arrestin complementation; percent of melanotan II response, DMSO zero; activation, % at 8.9 µM; 360,000 compounds, 0.98% hits; Melanocortin receptor 4 (Homo sapiens), P32245; AID 540308, 2011;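 active = activation above a per-plate cutoff, the mean activation of sample wells on that plate plus 3 SD, cut at about 8% in these data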
ANO1 activ = TMEM16A chloride channel activators or potentiators, primary screen, cell-based, HTS; Anoctamin-1 (Mus musculus), Q8BHY3; 340,000 compounds, 0.3% hits; AID 623877, 2012; HEK293 TMEM16A/YFP-H148Q/I152L, iodide quench fluorescence; stronger effect = lower value; B-score at 10 µM;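 active = fluorescence-ratio B-score plate-corrected deviation score at least 3 library SD below zero, with starting fluorescence score within 5 deviations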;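 also: channel opened by trigger with iodide after compound preincubation; score built on the fluorescence ratio of max minus min over baseline; more negative score means more quench and so TMEM16A activation or potentiation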
* marks the source's active call; other numbers are inactive results; i = inactive; x = no result shown. This is a sample that favours compounds with a hit; in the whole collection about 3.8% have one here.

SMILES	TMEM16A inh	CSC inhib	Beta cell apopt	MC4R antagonist	MC4R barr agon	ANO1 activ
O=C(CCCCCN1C(=O)[C@@H]2Cc3ccccc3CN2C1=O)Nc1cccc(F)c1	25*	-9.5	-1.0	4.9	-1.3	i
O=[N+]([O-])c1cccnc1N/N=C/c1ccccc1O	i	53.2	109.7*	-8.2	-2.8	i
CCCCC(=O)N1CCN(c2nc3ccc(Cl)cc3s2)CC1	25*	-12.3	x	14.4	1.4	i
CC(C)Oc1ccc(S(=O)(=O)N2CCCCC2)cc1NC(=O)CN1CCCC1c1cccs1 (stereo unspecified)	x	11.8	92.0*	24.4	-2.1	i
O=C(O)c1cnc(-c2ccccc2)nc1Sc1ccc(Cl)cc1Cl	100*	67.1	x	6.3	-0.6	i
CCOC(=O)c1c(C)oc2c(F)c(F)c(F)c(F)c2c1=O	i	90.0*	x	32.6*	0.0	i
Cc1ccc(C)c(S(=O)(=O)/N=C2\C=C(NS(=O)(=O)c3ccccc3)C(=O)c3ccccc32)c1	100*	x	1.0	-4.7	-0.9	i
COCCNC(=O)CN1C(=O)NC(c2ccccc2)(c2ccccc2)C1=O	i	x	0.2	-6.7	1.4	i
Cc1nnc(SCC(=O)Nc2sc3c(c2C#N)CCCCC3)n1N	i	-11.7	1.1	1.3	0.0	i
CC1=Nc2ccccc2/C1=C/c1sc(=N)n(-c2nccs2)c1O	i	111.3*	56.8	-0.8	-3.1	i
CCOC(=O)Nc1ccc2c(c1)N(C(=O)CN(C)C)c1ccccc1CC2	100*	10.2	-1.5	12.3	2.0	i
O=C(N/N=C/c1ccc(Cl)cc1Cl)Nc1ccccc1	i	30.1	2.9	-4.4	16.0*	i
COc1ccc(CN2CCN(Cc3cccc(Oc4ccccc4)c3)CC2)c(OC)c1OC	i	44.4	-6.9	11.5	4.2	i
CS(=O)(=O)c1sc(C#N)c2c1C(=O)CC(c1ccccc1)C2 (stereo unspecified)	i	109.6*	39.1*	32.9*	-2.4	-11*
Cc1cccc(C)c1OCC(=O)Nc1cccc(-c2nnc(-c3ccccc3)o2)c1	i	x	-0.4	16.5	0.2	i
CCCCCCC[C@@H](C/C=C/CCC(=O)N(C)C/C(=C/Cl)C/C(=C\C(=O)N1CC(OC)=CC1=O)OC)OC	x	140.0*	38.9	23.6	-1.6	x
CCCN1CCN(C(=O)C(C)n2nc(C)c3sc4ccccc4c3c2=O)CC1 (stereo unspecified)	i	-7.7	-0.5	9.5	-2.1	i
CCN1C(=O)/C(=C2\SC(=S)N(c3c(C)n(C)n(-c4ccccc4)c3=O)C2=O)c2ccccc21	i	-0.1	-23.7	-4.1	-0.5	i
Cc1[nH]c2ccccc2c1CN1CCC(Cc2ccccc2)CC1	i	62.7	103.7*	-3.7	3.0	i
Cc1cccc2c1NC(=O)C2(c1ccc(O)cc1)c1ccc(O)cc1	i	x	-0.8	-18.0	86.8*	i
CCOCCCNC(=S)N1CCN(c2nc(-c3ccccc3)cs2)CC1	i	0.7	x	1.0	-1.8	i
CCC/C(=C1/c2ccccc2C(=O)N1c1ccccc1)c1ccc2[nH]ccc2c1	x	134.8*	19.0	-2.0	-0.9	i
CCn1cc([N+](=O)[O-])c(C(=O)N2N=C(c3ccc(Cl)c(Cl)c3)CC2c2ccccc2O)n1 (stereo unspecified)	i	-1.8	1.6	10.7	6.2	i
Oc1ccc(/C=N/Nc2nccnc2Cl)c(O)c1	i	95.3*	75.2*	-8.8	-2.6	i
COc1cc2c(cc1OC)CN(C(=O)/C=C/c1cccs1)CC2	i	57.4	2.7	-10.9	-0.1	i
SMILES	TMEM16A inh	CSC inhib	Beta cell apopt	MC4R antagonist	MC4R barr agon	ANO1 activ
Cc1cc(=O)c2c(N(C)C)cccc2[nH]1	x	x	x	10.7	-1.8	x
Cc1ccc(S(=O)(=O)n2c(N)nc3cc(C)c(C)cc32)cc1	x	x	x	1.7	0.4	x
COc1ccc(S(=O)(=O)N2CCCCCC2)cc1C(=O)OCC(=O)NC(N)=O	i	4.8	x	4.7	1.4	i
COc1cccc(CN(C)C(=O)c2cccc(S(=O)(=O)NCc3ccccc3)c2)c1OC	i	-5.2	-2.4	2.7	-1.0	i
Cc1ccc(-c2nc(Nc3cccc(O)c3)c3ccccc3n2)cc1	i	111.7*	-0.2	1.7	5.9	i
CC(C)(C)n1ncc2c(=O)n(CC(=O)NC3CCCCC3)cnc21	i	12.8	-3.1	5.5	-0.1	i
CCOC(=O)COc1ccccc1C(=O)c1cnn(-c2ccccc2)c1	i	6.6	-5.5	8.9	-2.1	i
CCC1=C(OC(=O)N(CC)CC)N2C(=O)OC(=NCCOC)[C@]2(Cc2ccccc2)[C@H]2C1=CC[C@H]1C(=O)N(CC(=O)OC)C(=O)[C@H]12	25*	-0.2	-3.9	-0.3	-1.3	i
CCCC[n+]1c2ccccc2cc2ccccc21	i	39.9	48.2	-5.7	-2.3	i
O=C(CN1CCN(c2ncc(C(F)(F)F)cc2Cl)CC1)N1CCN(c2ncc(C(F)(F)F)cc2Cl)CC1	i	3.2	15.9	2.1	0.9	i
CN(C)CCNc1nc2sc3c(c2c(=O)n1-c1ccccc1)CCCCC3	i	75.1*	-9.2	2.0	-1.2	i
CCCCN(CCCC)C(=S)N/N=C/c1c(C)[nH]n(-c2ccccc2)c1=O	i	-1.1	86.7*	16.3	-1.5	i
O=C(O)c1ccc(C(=O)c2cc([N+](=O)[O-])cc([N+](=O)[O-])c2)cc1	x	x	x	-2.2	-3.1	i
Cc1cc(C)c2nc(Nc3nc(CSc4nc5ccccc5[nH]4)cc(=O)[nH]3)nc(C)c2c1	x	x	x	-3.8	1.1	-6.42*
O=C(NC(=S)NC1CCCC1)c1ccccc1	i	0.0	0.9	1.9	-0.8	i
CCOc1ccc(Br)cc1/C(C)=N\NC1=NCCN1	100*	39.5	27.8	-2.7	1.7	i
COc1ccc2nc(SCC(=O)O)nc(C)c2c1	i	6.8	-2.4	0.4	-0.9	i
Cc1ccn(CC(=O)N2CCCC(N3CCN(c4cccc(C(F)(F)F)c4)CC3)C2)n1 (stereo unspecified)	x	x	x	3.4	-1.4	x
O=C1NC(Cc2ccccc2)c2nc3cc(Cl)ccc3c(=O)n2-c2ccccc21 (stereo unspecified)	x	x	-2.6	x	x	x
O=C(NC1CCCCC1)C(c1cccnc1)N(C(=O)CCl)c1ccc(F)cc1 (stereo unspecified)	i	99.3*	-5.5	5.3	7.7	i
COc1ccc(C(CC(=O)Nc2ccc(C)cn2)N2Cc3ccccc3C2=O)cc1 (stereo unspecified)	i	x	x	5.2	-0.2	x
